Consider one molecule from ChEMBL document CHEMBL3600378 (J Med Chem, 2015).

Structures are written as SMILES. Some results are limits rather than exact numbers.

The target of series [1] is T1, Beta-3 adrenergic receptor (Homo sapiens, UniProt P13945). The series can be described thus: Agonist activity at human recombinant beta3-adrenergic receptor expressed in CHO cells assessed as increase of cAMP level after 30 mins. It counts as functional, cell-based. A general note: cAMP levels reflect the balance of adenylyl cyclase and phosphodiesterase activity.
Target sequence in this assay (P13945 whole entry): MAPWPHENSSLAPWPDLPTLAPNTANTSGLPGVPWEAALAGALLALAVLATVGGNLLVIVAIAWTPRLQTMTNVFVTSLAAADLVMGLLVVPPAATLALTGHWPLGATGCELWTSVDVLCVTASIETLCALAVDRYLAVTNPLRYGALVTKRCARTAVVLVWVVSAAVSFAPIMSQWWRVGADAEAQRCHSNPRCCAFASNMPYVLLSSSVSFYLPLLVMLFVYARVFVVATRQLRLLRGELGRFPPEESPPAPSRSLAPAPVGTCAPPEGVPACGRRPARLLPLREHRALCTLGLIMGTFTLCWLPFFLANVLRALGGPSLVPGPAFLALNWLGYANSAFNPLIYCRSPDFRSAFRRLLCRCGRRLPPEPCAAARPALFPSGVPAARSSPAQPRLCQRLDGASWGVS

Series [2] deals with T1, Beta-3 adrenergic receptor. The series can be described thus: Intrinsic activity at human beta3-adrenergic receptor expressed in CHO cells assessed as increase of cAMP level after 30 mins relative to isoproterenol. It counts as functional, cell-based. An outline of the steps: (§1)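 Stably transfected CHO cells expressing human β1, β2 or β3 or marmoset β3 receptor were grown in Ham's F-12 with 10% FBS and geneticin, seeded at 2×10⁴ cells/well and grown about 20 h. Cells spent 15 min serum-free, then 30 min with compound in medium containing HEPES and isobutylmethylxanthine. Lysate cAMP was measured by kit. […] EC50 is the half-maximal concentration for each compound.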
Target sequence in this assay (P13945 whole entry, looked up): as the sequence (P13945 whole entry) above

Series [3] has as its target T2, Beta-1 adrenergic receptor (Homo sapiens, UniProt P08588). The series can be described thus: Agonist activity at human beta1-adrenergic receptor expressed in CHO cells assessed as increase of cAMP level after 30 mins. It counts as functional, cell-based. An outline of the steps: as §1
Target sequence in this assay (P08588 whole entry): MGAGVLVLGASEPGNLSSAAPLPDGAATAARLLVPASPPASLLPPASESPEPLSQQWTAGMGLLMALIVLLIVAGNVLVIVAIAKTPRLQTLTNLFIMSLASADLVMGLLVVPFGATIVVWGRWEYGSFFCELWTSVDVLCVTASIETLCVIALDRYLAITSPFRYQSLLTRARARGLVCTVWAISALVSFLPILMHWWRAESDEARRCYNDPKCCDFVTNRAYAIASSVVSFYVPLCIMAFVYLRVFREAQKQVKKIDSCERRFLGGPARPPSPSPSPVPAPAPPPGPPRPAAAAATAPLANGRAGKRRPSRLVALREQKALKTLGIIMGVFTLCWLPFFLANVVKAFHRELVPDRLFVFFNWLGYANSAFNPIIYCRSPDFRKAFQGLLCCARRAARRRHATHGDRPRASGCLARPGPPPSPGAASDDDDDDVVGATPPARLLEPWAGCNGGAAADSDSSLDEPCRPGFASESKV
Series [4] concerns the target T2, Beta-1 adrenergic receptor. In words: Intrinsic activity at human beta1-adrenergic receptor expressed in CHO cells assessed as increase of cAMP level after 30 mins relative to isoproterenol. In kind it is functional, cell-based. An outline of the steps: as §1
Target sequence in this assay (P08588 whole entry, looked up): as the sequence (P08588 whole entry) above
Series [5] has as its target T3, Beta-2 adrenergic receptor (Homo sapiens, UniProt P07550). In words: Agonist activity at human beta2-adrenergic receptor expressed in CHO cells assessed as increase of cAMP level after 30 mins. It counts as functional, cell-based. An outline of the steps:
as §1
Target sequence in this assay (P07550 whole entry): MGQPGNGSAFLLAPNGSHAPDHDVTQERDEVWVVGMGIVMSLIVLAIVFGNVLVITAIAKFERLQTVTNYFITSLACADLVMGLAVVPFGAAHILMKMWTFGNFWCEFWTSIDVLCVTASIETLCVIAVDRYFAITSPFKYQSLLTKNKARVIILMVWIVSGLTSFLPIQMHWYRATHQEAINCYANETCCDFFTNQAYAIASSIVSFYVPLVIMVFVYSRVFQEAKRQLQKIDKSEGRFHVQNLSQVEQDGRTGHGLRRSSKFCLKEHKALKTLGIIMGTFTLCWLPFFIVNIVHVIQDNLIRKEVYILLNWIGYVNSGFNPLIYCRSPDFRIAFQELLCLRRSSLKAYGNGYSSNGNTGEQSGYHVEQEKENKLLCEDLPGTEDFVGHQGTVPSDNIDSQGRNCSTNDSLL

In series [6] the target is T3, Beta-2 adrenergic receptor. The series can be described thus: Intrinsic activity at human beta2-adrenergic receptor expressed in CHO cells assessed as increase of cAMP level after 30 mins relative to isoproterenol. In kind it is functional, cell-based. An outline of the steps:
as §1
Target sequence in this assay (P07550 whole entry, looked up): as the sequence (P07550 whole entry) above

The species named for series [7] is Homo sapiens. The series can be described thus: Selectivity ratio of EC50 for human beta1-adrenergic receptor to EC50 for human beta3-adrenergic receptor.
The species named for series [8] is Homo sapiens. The series can be described thus: Selectivity ratio of EC50 for human beta2-adrenergic receptor to EC50 for human beta3-adrenergic receptor.
Series [9] deals with T4, Alpha-1A adrenergic receptor (Homo sapiens, UniProt P35348).
T4 sequence (P35348 whole entry): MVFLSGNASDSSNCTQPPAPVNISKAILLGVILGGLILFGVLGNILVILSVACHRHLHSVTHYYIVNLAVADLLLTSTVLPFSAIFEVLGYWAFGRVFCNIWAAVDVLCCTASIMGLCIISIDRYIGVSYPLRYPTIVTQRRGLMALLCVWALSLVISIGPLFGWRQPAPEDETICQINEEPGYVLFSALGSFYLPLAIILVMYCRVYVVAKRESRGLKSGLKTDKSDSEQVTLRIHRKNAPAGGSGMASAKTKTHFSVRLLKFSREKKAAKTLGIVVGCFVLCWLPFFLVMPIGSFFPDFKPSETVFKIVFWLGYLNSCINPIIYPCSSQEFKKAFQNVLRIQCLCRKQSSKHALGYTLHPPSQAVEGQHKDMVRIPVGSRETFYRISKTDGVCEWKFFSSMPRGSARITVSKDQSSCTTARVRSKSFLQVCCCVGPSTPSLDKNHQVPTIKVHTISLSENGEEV
The series can be described thus: Agonist activity at human alpha1A-adrenergic receptor expressed in HEK293 cells assessed as calcium flux by fluorescence assay. In kind it is functional, cell-based.

Series [10] concerns the target T5, Alpha-1A adrenergic receptor (Homo sapiens) (UniProt P35348).
T5 sequence (whole entry): T4 sequence (P35348 whole entry)
The series can be described thus: Intrinsic activity at human alpha1A-adrenergic receptor expressed in HEK293 cells assessed as calcium flux by fluorescence assay relative to norepinephrine. In kind it is functional, cell-based.

Series [11] deals with T6, Alpha-1B adrenergic receptor (Homo sapiens, UniProt P35368).
T6 sequence (P35368 whole entry): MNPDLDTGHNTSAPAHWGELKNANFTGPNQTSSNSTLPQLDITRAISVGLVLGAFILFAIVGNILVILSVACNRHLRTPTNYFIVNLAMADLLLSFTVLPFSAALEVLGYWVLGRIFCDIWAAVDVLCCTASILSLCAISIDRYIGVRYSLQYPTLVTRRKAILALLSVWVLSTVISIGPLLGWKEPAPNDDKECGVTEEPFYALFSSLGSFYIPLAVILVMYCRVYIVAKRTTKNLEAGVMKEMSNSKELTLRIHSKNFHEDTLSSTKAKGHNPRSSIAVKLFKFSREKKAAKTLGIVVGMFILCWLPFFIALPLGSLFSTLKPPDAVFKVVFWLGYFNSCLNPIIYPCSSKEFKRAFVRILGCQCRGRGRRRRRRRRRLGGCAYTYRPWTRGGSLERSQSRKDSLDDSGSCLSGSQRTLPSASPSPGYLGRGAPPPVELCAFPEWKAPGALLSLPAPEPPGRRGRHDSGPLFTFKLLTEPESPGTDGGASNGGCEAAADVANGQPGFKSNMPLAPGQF
The series can be described thus: Agonist activity at human alpha1B-adrenergic receptor.

Series [12] has as its target T7, Alpha-1D adrenergic receptor (Homo sapiens, UniProt P25100).
T7 sequence (P25100 whole entry): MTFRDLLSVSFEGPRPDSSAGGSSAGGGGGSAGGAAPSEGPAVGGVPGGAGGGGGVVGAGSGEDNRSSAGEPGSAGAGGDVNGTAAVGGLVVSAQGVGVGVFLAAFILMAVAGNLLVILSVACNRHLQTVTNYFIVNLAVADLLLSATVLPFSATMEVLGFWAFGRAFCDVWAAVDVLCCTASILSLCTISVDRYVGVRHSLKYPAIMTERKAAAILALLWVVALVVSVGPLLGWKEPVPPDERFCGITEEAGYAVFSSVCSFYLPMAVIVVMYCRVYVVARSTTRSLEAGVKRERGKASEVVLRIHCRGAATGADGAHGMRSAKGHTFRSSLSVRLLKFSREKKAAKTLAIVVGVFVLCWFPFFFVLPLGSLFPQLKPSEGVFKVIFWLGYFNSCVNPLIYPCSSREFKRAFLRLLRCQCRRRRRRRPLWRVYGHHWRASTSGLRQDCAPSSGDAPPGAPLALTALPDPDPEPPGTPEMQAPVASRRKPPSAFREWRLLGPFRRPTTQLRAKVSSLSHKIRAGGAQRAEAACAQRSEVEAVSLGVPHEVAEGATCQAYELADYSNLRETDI
In words: Agonist activity at human alpha1D-adrenergic receptor.

The test system of series [13] is Rattus norvegicus. In words: Cardiotoxicity in anesthetized Sprague-Dawley rat assessed as increase in heart rate at 3 mg/kg, iv measured for 30 mins relative to control. In kind it is toxicity, organism-based. Particulars: in vivo, 0.5 h. An outline of the steps: (§2)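 Male Sprague-Dawley rats (200-300 g) were anesthetized with sodium pentobarbital (50 mg/kg i.p. plus 25 mg/kg s.c.). The compound was injected via the cannulated left femoral vein once BP and HR were stable, and HR and MBP were recorded for 30 min. Results are the maximum % increase or decrease from baseline, as mean ± SEM. Where given, silodosin (0.01 mg/kg iv) preceded the compound.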

Series [14] relates to Rattus norvegicus. In words: Cardiotoxicity in anesthetized Sprague-Dawley rat assessed as decrease in heart rate at 3 mg/kg, iv measured for 30 mins relative to control. In kind it is toxicity, organism-based. More on the design: scale not given: the % may be the effect or the level left. Particulars: in vivo, 0.5 h. An outline of the steps: as §2
Series [15] relates to Rattus norvegicus. In words: Cardiotoxicity in anesthetized Sprague-Dawley rat assessed as decrease in mean blood pressure at 3 mg/kg, iv measured for 30 mins relative to control. In kind it is toxicity, organism-based. More on the design: scale not given: the % may be the effect or the level left. Conditions: in vivo, 0.5 h. An outline of the steps:
as §2

What is called EC50 is the concentration that produces a half-maximal response. `Cc1n[nH]c2cc(OCCNC[C@H](O)c3cccc(NS(C)(=O)=O)c3)ccc12`: the EC50 in series [1] was 0.021 µM; in series [3], > 10 µM; in [5], > 10 µM; in series [9], 0.219 µM; in series [11] it was > 10 µM; in series [12], > 10 µM. The Intrinsic activity is 82% in series [2], 6% in [4], 4% in series [6] and 71% in series [10]. The Ratio EC50 in series [7] and in [8] was > 476 each time. Moreover, the Activity in [13] was found to be 7.9%; in series [14], 8.8%; in series [15] it was 8.5%.
